Screening results deposited in PubChem by Sanford-Burnham Center for Chemical Genomics.
Hits are enriched below; roughly 1.7% of the tested compounds scored in any of these assays.
Scp-1 inhibitor – inhibitors of human Scp-1 phosphatase | Q9GZU7 | Recombinant Scp1, phosphopeptide, malachite green phosphate absorbance | inhibition, % at 20 µM | 340,000 tested, 0.88% active;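 active = inhibition above about 50% at 20 µM, limit read from the data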
Target sequence (Q9GZU7 76-261 limits assumed): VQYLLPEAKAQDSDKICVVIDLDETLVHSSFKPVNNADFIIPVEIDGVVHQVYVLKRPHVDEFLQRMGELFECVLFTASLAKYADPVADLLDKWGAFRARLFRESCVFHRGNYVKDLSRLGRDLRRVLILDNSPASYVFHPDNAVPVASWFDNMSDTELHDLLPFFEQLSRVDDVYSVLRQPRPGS
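Test system: SCP-1 catalytic domain; Buffer or medium: Acidic Tris acetate buffer with magnesium and detergent; Also added: Phosphorylated 17-residue peptide substrate; Compound: single 20 µM dose, 1% DMSO; Schedule: enzyme reaction 45 min at room temperature, colour 5 min, stabilisation 30 min; Signal: Phosphate-binding colour reagent, absorbance read at 630 nm.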
LMPTP inh – blocks human LMPTP phosphatase; 360,000 tested, 0.22% active; inhibition, % at 20 µM; recombinant LMPTP-A, OMFP fluorogenic substrate, fluorescence intensity; P24666;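 active = compounds that cut the enzyme signal by at least half of the control window in the single-dose screen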
Target sequence (P24666 whole entry, looked up): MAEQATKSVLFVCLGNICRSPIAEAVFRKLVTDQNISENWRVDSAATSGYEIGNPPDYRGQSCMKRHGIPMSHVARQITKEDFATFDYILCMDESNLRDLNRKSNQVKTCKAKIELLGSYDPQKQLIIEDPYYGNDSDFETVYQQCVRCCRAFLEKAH
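Assay system: LMPTP-A phosphatase enzyme | Input: 0.625 nM enzyme | Also added: Fluorogenic phosphatase substrate OMFP at 400 µM final | Compound dosing: One test concentration per compound, 20 µM, with 3% DMSO overall | Schedule: 50 min enzyme reaction at room temperature, protected from light | Signal: Fluorescence intensity | Benchmarks: no-enzyme and uninhibited controls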
DNMT1 block – inhibitors of human DNMT1. DNMT1 molecular beacon, Hinp1I cleavage, fluorescence. inhibition (reported as % activation of signal), % at 10 µM. 360,000 tested, 0.83% active. AID 588458; in the data active = inhibition above about 50%
STEP block – STEP (human) phosphatase inhibition; inhibition, % at 20 µM; AID 588621; recombinant STEP, OMFP fluorogenic substrate, fluorescence; P54829; 360,000 tested, 0.25% active;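 active = inhibition at 20 µM, scaled per plate between control wells, above about 37%, limit read from the data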
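System: STEP phosphatase, cell-free reaction; Buffer or medium: Bis-Tris pH 6.0 buffer with DTT, detergent; Incubation: 20 min at room temperature, dark; Measured by: fluorescence, 480/540 nm.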
SUMO1 PPI mod – SUMO1-SIM interaction modulation | P63165 | SUMO1 binding to a labelled peptide, TR-FRET, 1 h | inhibition, % at 20 µM | 360,000 tested, 0.33% active; in the data active = inhibition above about 37%
Target sequence (P63165 whole entry, looked up): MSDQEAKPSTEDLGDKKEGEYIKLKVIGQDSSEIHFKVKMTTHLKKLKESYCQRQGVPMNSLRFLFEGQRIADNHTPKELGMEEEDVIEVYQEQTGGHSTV
Scp-1 conf – Scp-1 (human) inhibition, single-dose confirmed. 2,500 tested, 61% active. inhibition, % at 20 µM. AID 540281. recombinant SCP-1 catalytic domain, phosphate release, malachite green absorbance. shares compounds with Scp-1 inhibitor
MG interference – counter-screen for Scp-1 inhibitors: colorimetric interference | shares compounds with Scp-1 inhibitor | apparent inhibition (interference), % at 20 µM | 2,500 tested, under 10 active | Colorimetric interference counterscreen, malachite green absorbance 630 nm;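 note: compounds added after enzyme reaction finished so only phosphate colour detection is probed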
Scp1 DSF – Scp-1 (human) binding by thermal shift; 1,500 tested, 25% active; thermal shift relative to vanadate control, % at 40 µM; Recombinant SCP1, Sypro Orange thermal shift Tm; shares compounds with Scp-1 inhibitor;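 active = substances whose mean melting-temperature shift, as a percentage of the reference inhibitor's shift, reaches about 5.3%, limit read from the data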
Hits are given with their value.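 Rule for the calls, unless noted: active = inhibition of at least 30% at 20 µM; inactive = the rest.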

How did CC(=O)Nc1ccc(S(=O)(=O)N(C)CC(=O)OCC(=O)N2CCN(C(=O)c3ccco3)CC2)cc1 do in these assays?
Scp-1 inhibitor: 74; LMPTP inh: inactive; DNMT1 block: inactive; STEP block: inactive; SUMO1 PPI mod: inactive; Scp-1 conf: 71; MG interference: inactive; Scp1 DSF: inactive

How did Cc1ccc(-c2nc(NC(=O)CSc3nnc4scc(-c5ccccc5)n34)ns2)cc1 do in these assays?
Scp-1 inhibitor: 63.8; LMPTP inh: inactive; DNMT1 block: inactive; STEP block: inactive; SUMO1 PPI mod: inactive; Scp-1 conf: 65.4; MG interference: inactive; Scp1 DSF: inactive

What do the screens show for `CC(C(=O)Nc1ccc([N+](=O)[O-])cc1Cl)N1CCN(S(=O)(=O)c2cccs2)CC1` (centres undefined)?
Scp-1 inhibitor: inactive; LMPTP inh: inactive; DNMT1 block: inactive; STEP block: inactive; SUMO1 PPI mod: inactive

How did N=C1/C(=C/c2ccc(-c3cccc(C(=O)O)c3)o2)C(=O)N=C2SC(CC(=O)N3CCOCC3)=NN12 do in these assays?
Scp-1 inhibitor: 79; LMPTP inh: inactive; DNMT1 block: 56; STEP block: inactive; SUMO1 PPI mod: inactive; Scp-1 conf: 58; MG interference: inactive; Scp1 DSF: inactive

What do the screens show for `O=C(CN1C(=O)NC2(CCCCC2)C1=O)Nc1nc2c(F)cc(F)cc2s1`?
Scp-1 inhibitor: inactive; LMPTP inh: inactive; DNMT1 block: inactive; STEP block: inactive; SUMO1 PPI mod: inactive; Scp-1 conf: inactive; MG interference: inactive

Results for Cc1nnc(SCC(=O)Nc2nsc(-c3ccc(Cl)cc3)n2)s1 ?
Scp-1 inhibitor: 69.6; LMPTP inh: inactive; DNMT1 block: inactive; STEP block: inactive; SUMO1 PPI mod: inactive; Scp-1 conf: 43.0; MG interference: inactive; Scp1 DSF: inactive

What do the screens show for `COc1ccc2ccc(OCC(=O)NCC3CCCO3)cc2c1` (centres undefined)?
Scp-1 inhibitor: inactive; LMPTP inh: inactive; DNMT1 block: inactive; STEP block: inactive; SUMO1 PPI mod: inactive

Results for C=CCn1c(SCC(=O)N2CCCC2)nc2scc(-c3cccs3)c2c1=O ?
Scp-1 inhibitor: inactive; LMPTP inh: inactive; DNMT1 block: inactive; STEP block: inactive; SUMO1 PPI mod: inactive

Results for C#CCn1c(=NC(=O)c2ccc(Br)s2)sc2cc(NC(C)=O)ccc21 ?
Scp-1 inhibitor: 54; LMPTP inh: inactive; DNMT1 block: inactive; STEP block: inactive; SUMO1 PPI mod: inactive; Scp-1 conf: 70; MG interference: inactive; Scp1 DSF: inactive

Results for Cc1cc(C)cc(OCCn2nnc3ccccc32)c1 ?
Scp-1 inhibitor: 62; LMPTP inh: inactive; DNMT1 block: inactive; STEP block: inactive; SUMO1 PPI mod: inactive; Scp-1 conf: inactive; MG interference: inactive

How did COc1ccc(NC(=S)Nc2ccc3nc(C)c(C)nc3c2)cc1 do in these assays?
Scp-1 inhibitor: inactive; LMPTP inh: inactive; DNMT1 block: inactive; STEP block: inactive; SUMO1 PPI mod: inactive

How did CC1CCc2sc(C(=O)N/N=C/c3ccc([N+](=O)[O-])cc3)cc2C1 (centres undefined) do in these assays?
Scp-1 inhibitor: 72; LMPTP inh: inactive; DNMT1 block: inactive; STEP block: inactive; SUMO1 PPI mod: inactive; Scp-1 conf: 69; MG interference: inactive; Scp1 DSF: inactive

How did COc1ccc(CC(=O)Nc2ncc([N+](=O)[O-])s2)cc1OC do in these assays?
Scp-1 inhibitor: 71; LMPTP inh: inactive; DNMT1 block: inactive; STEP block: inactive; SUMO1 PPI mod: inactive; Scp-1 conf: 66; MG interference: inactive; Scp1 DSF: 12

How did Cc1cc(=O)[nH]c(SCC(=O)Nc2ccc(S(N)(=O)=O)cc2)n1 do in these assays?
Scp-1 inhibitor: 51; LMPTP inh: inactive; DNMT1 block: inactive; STEP block: inactive; SUMO1 PPI mod: inactive; Scp-1 conf: 48; MG interference: inactive; Scp1 DSF: inactive

Results for COc1cc(-n2c(=O)c3ccccc3n(CC(=O)c3ccc(Br)cc3)c2=O)cc(OC)c1OC ?
Scp-1 inhibitor: inactive; LMPTP inh: inactive; DNMT1 block: inactive; STEP block: inactive; SUMO1 PPI mod: inactive

Results for CCSc1ccc2cc(OC)ccc2[n+]1CC ?
Scp-1 inhibitor: inactive; LMPTP inh: inactive; DNMT1 block: inactive; STEP block: inactive; SUMO1 PPI mod: inactive

Results for CC(C)(C)C(=O)N(Cc1ccc(Cl)cc1)c1cnccn1 ?
Scp-1 inhibitor: inactive; LMPTP inh: inactive; DNMT1 block: inactive; STEP block: inactive; SUMO1 PPI mod: inactive

What do the screens show for `O=C(N/N=C/c1ccco1)c1cccc(N2Cc3ccccc3C2)c1`?
Scp-1 inhibitor: 79; LMPTP inh: inactive; DNMT1 block: 80; STEP block: inactive; SUMO1 PPI mod: inactive; Scp-1 conf: 46; MG interference: inactive; Scp1 DSF: 11

How did O=C(CC1SC(N2CCCCC2)=NC1=O)Nc1cccc(C(=O)NCc2ccc(F)cc2)c1 (centres undefined) do in these assays?
Scp-1 inhibitor: inactive; LMPTP inh: inactive; DNMT1 block: inactive; STEP block: inactive; SUMO1 PPI mod: inactive

What do the screens show for `O=C(COC(=O)CCOc1ccccc1)NCc1ccco1`?
Scp-1 inhibitor: 102; LMPTP inh: inactive; DNMT1 block: inactive; STEP block: inactive; SUMO1 PPI mod: inactive; Scp-1 conf: 58; MG interference: inactive; Scp1 DSF: inactive

What do the screens show for `C=C1c2cccc(OC)c2O[C@H](C(=O)OCC)[C@@H]1CC(CC)CCCC` (some centres undefined)?
Scp-1 inhibitor: 94; LMPTP inh: inactive; DNMT1 block: inactive; STEP block: inactive; SUMO1 PPI mod: inactive; Scp-1 conf: 34; MG interference: inactive; Scp1 DSF: inactive

Results for CCN(C[C@H]1N[C@@](C)(C(=O)OC)[C@H]2C(=O)N(C)C(=O)[C@@H]12)S(=O)(=O)c1ccc(F)cc1 ?
Scp-1 inhibitor: inactive; LMPTP inh: inactive; DNMT1 block: inactive; STEP block: inactive; SUMO1 PPI mod: inactive

How did CNC(=S)N/N=C/c1ccc(-c2ccc(Cl)c([N+](=O)[O-])c2)o1 do in these assays?
Scp-1 inhibitor: inactive; LMPTP inh: inactive; DNMT1 block: inactive; STEP block: inactive; SUMO1 PPI mod: inactive

How did Cn1c(SCC(=O)N/N=C/C=C/c2ccco2)nc2ccccc21 do in these assays?
Scp-1 inhibitor: 73; LMPTP inh: inactive; DNMT1 block: 57; STEP block: inactive; SUMO1 PPI mod: inactive; Scp-1 conf: 62; MG interference: inactive; Scp1 DSF: inactive

How did CCc1cc(C(=O)N2CCN(S(=O)(=O)c3ccc(Cl)cc3)CC2)sc1C do in these assays?
Scp-1 inhibitor: inactive; LMPTP inh: inactive; DNMT1 block: inactive; STEP block: inactive; SUMO1 PPI mod: inactive
